Data from PMC7263447 (Journal of medicinal chemistry, 2020).
Ends that are not written are not given here. * marks the point of attachment. Dnp = O=[N+]([O-])c1ccc(*)c([N+](=O)[O-])c1

Assays:
MDA-MB-231 cells [1] = assay: Toxicity of conjugate alone; assay type: cell-based, human; settings: ≤10 μM conjugate only, LDH release (Figure S8)
MDA-MB-231 cells [2] = assay: Antibody recruitment assay, anti-DNP-A488, flow cytometry; assay type: cell-based, human; settings: 1 μM conjugate, pH 7.4 or 6.0, 25 μg/mL anti-DNP-A488, flow cytometry, n = 3
Method in brief: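 Conjugate held at 20 μM in 5 mM sodium phosphate pH 9.0 for 1 h at RT, then diluted and pH-adjusted with citrate/PBS. Cells were washed, stained with anti-DNP-A488 rabbit polyclonal for 30 min at 4 °C, fixed in 4% PFA and read by flow cytometry. Values are fold over pH 7.4 antibody-only cells.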

MDA-MB-231 cells [3] = assay: Complement-dependent cytotoxicity; assay type: cell-based, human; settings: 1 μM conjugate, 12.5% PHS, 4 h, LDH release
Method in brief: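 Cells (240000 MDA-MB-231) were treated in suspension with 1 μM conjugate for 5 min at 37 °C, at pH 7.4 or 6.0. After washing they were opsonised with 25 μg/mL rabbit anti-DNP-KLH (30 min, 4 °C). Pooled human complement serum was added to 12.5% in DMEM for 4 h at 37 °C. Supernatant LDH was assayed in triplicate (30 min RT, 490/680 nm). Cytotoxicity is relative to antibody-only cells without peptide. Mean ± SEM, n = 3–12.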

MDA-MB-231 cells [4] = assay: Antibody-dependent cellular cytotoxicity with haNK cells; assay type: cell-based, human; settings: 500 nM conjugate, anti-DNP antibody, haNK effector:target 5:1, 4 h, LDH release
Method in brief: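 Targets were 150000 MDA-MB-231 cells, pulsed 5 min at 37 °C at pH 7.4 or 6.0. They were then held with 25 μg/mL rabbit anti-DNP-KLH for 30 min at 4 °C. Effectors were IL-2-maintained F176V CD16+ NK-92 (haNK) cells at 5:1 in MEMα, 4 h, 37 °C. Supernatant LDH was read at 490/680 nm. Lysis % = (LDH − normal)/normal × 100, normal being antibody plus effectors without conjugate. Mean ± SEM, n = 3–12.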

MDA-MB-231 cells [5] = assay: Antibody-dependent cellular cytotoxicity with PBMCs; assay type: cell-based, human
Method in brief: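 MDA-MB-231 cells (150000) were exposed to the pH-adjusted conjugate for 5 min at 37 °C, at pH 7.4 or 6.0. After washing, they were incubated with unconjugated rabbit anti-DNP-KLH (25 μg/mL, 30 min, 4 °C). Single-donor human PBMCs were added at 50:1 in RPMI 1640 for 4 h at 37 °C. Supernatant LDH was read at 490/680 nm. Cytotoxicity % = (LDH − normal)/normal × 100. Control normal release was effector-only or target-only at pH 7.4.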

MDA-MB-231 cells [6] = assay: Antibody recruitment from pooled human serum; assay type: cell-based; settings: 1 μM conjugate, pH 7.4 or 6.0, 12.5% PHS, FITC-labeled anti-human IgG, n = 3

Substance: Dnp-KEQNPIYWARYADWLFTTPLLLLELALLVDADEGTG [Conjugate 2]
- cell lysis by conjugate only (MDA-MB-231 cells [1]): cell lysis was not observed
- anti-DNP antibody recruitment (cellular fluorescence) (MDA-MB-231 cells [2]): highest level of cellular fluorescence
- cell lysis (CDC) (MDA-MB-231 cells [3]; pH 6.0, anti-DNP antibody): 10%
- toxicity (CDC) (MDA-MB-231 cells [3]; pH 7.4, anti-DNP antibody): no toxicity at all
- cell lysis (ADCC, haNK cells), maximum efficacy (MDA-MB-231 cells [4]): ~ 40%
- pH selectivity of PBMC-mediated cell lysis (MDA-MB-231 cells [5]; 1 μM conjugate, anti-DNP antibody, pH 6.0 vs 7.4): ~ 2 fold
- cell lysis with mock anti-FITC antibodies or without antibodies (PBMCs) (MDA-MB-231 cells [5]; control, mock anti-FITC antibodies or no antibodies prior to PBMCs (Figure S7A)): cell lysis was not observed
- antibody recruitment from serum (relative fluorescence) (MDA-MB-231 cells [6]): significant increase in relative fluorescence at pH 6.0 compared to that at pH 7.4
